Shown are actives, neighbours in structure and some others; about 5.8% of the full set was active somewhere.
RBBP9 inh – human RBBP9 inhibitors, primary screen, biochemical, fluorescence polarization, FP-Rh probe, HTS; hit rate 0.2% among 220,000; Serine hydrolase RBBP9 (Homo sapiens), O75884; inhibition, % at 7.94 µM; AID 1515, 2009; recombinant RBBP9;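 active means inhibition above the campaign mean of all tested compounds plus 3 SD, cut at about 14% in these data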;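 further: plate controls were DMSO wells with RBBP9 for no effect and wells lacking RBBP9 protein for full effect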
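System: RBBP9 protein | Quantity: 2.5 µM RBBP9 dispensing solution, before mixing | Reagent: FP-Rh probe, 375 nM dispensing solution | Timing: Enzyme-compound preincubation 30 min, then probe labeling 45 min, 25 °C | Measured by: Fluorescence polarization | Read-out: % inhibition | Replication: One well per compound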
Cl transport mod – KCC2 cotransporter modulators, thallium flux, primary screen, cell-based, HEK293 KCC2, FluoZin-2 fluorescence, MLSMR; AID 1456, 2008; Solute carrier family 12 member 5 (Homo sapiens), Q9H2X9; KCC2 cells, thallium flux FluoZin-2 fluorescence; B-score of Tl+ flux slope (higher = more flux/activation; lower = inhibition) at 10 µM; hit rate 2.2% among 190,000;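 active means thallium flux slope and its plate-corrected score both differing from the plate sample mean at a set confidence after two filtering rounds, in either direction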;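 further: slope of fluorescence scaled to starting intensity during 10 to 20 s after thallium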
p47phox inh – p47phox/p22phox peptide binding inhibitors, primary screen, biochemical, uHTS, NADPH oxidase regulatory subunit. Neutrophil cytosol factor 1 (Homo sapiens), P14598. fluorescence polarization, 2 h. inhibition, % at 24.7 µM. hit rate 0.53% among 220,000. AID 1274, 2008;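 active means inhibition above about 30%, limit read from the data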;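 further: 0% = p47phox with labelled peptide and 100% = labelled peptide alone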
WT yeast gro inh – growth inhibition of WT strain, primary screen, mitochondrial fusion inhibitor project, WT and mutant strains, chemical genetic | mitochondrial fusion phenotypic screen | inhibition, % at 10 µM | hit rate 2.1% among 190,000; in the data active means inhibition above about 58%; tested in S. cerevisiae
ROMK primary – ROMK potassium channel modulators, primary screen, cell-based, thallium flux, MLSMR library; Tet-inducible ROMK, thallium flux fluorescence; actives lie on both sides; hit rate 2% among 130,000; ATP-sensitive inward rectifier potassium channel 1 (Homo sapiens), P48048; AID 1918, 2009; B-score at 10 µM;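 active means signal ratio slope over the read window, or its plate-corrected B-score, at least 3 SD from the plate mean, either direction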;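 further: B-score of the F/F0 ratio slope over 7 to 12 s after thallium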
Target sequence (P48048 whole entry, looked up): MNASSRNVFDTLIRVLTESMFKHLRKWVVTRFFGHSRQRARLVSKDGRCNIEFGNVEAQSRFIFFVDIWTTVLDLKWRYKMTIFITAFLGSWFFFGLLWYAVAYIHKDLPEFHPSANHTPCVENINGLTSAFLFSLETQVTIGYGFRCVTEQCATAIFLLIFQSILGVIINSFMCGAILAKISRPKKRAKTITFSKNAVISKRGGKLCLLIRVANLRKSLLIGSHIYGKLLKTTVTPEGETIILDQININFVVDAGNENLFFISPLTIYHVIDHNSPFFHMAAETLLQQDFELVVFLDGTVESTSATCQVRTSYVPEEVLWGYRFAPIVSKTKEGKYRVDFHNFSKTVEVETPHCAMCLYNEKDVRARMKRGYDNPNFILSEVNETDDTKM
14-3-3 Bad inh – inhibitors of 14-3-3 zeta/Bad binding, primary screen, biochemical, TR-FRET, bovine 14-3-3 zeta; TR-FRET 14-3-3zeta/Dy647-pBad peptide displacement, 1 h; 14-3-3 protein zeta/delta (Bos taurus), P63103; AID 781, 2007; hit rate 0.71% among 220,000; inhibition, % at 21.7 µM;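 active means inhibition above about 70%, limit read from the data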;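 further: 0% = full 14-3-3 plus peptide FRET controls and 100% = background without 14-3-3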
ROMK hit retest – ROMK channel modulator hit retest, confirmation, cell-based, thallium flux, duplicate, resupplied hits; shares compounds with ROMK primary; fluorescence ratio; stronger effect = lower value; normalized thallium flux (F/F0 slope) at 10 µM; hit rate 54% among 3,000; AID 1917, 2009;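 active means Flux at 10 µM at least 3 SD below or above vehicle control mean in one or both replicates; inconclusive means no clear call, values can overlap the other calls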
* hit, by the source's call; ? = inconclusive; · = not tested or not shown.

SMILES	RBBP9 inh	Cl transport mod	p47phox inh	WT yeast gro inh	ROMK primary	14-3-3 Bad inh	ROMK hit retest
C/C=C/c1ccc(OCC(=O)OCc2csc(Nc3ccc(C)cc3)n2)c(OC)c1	-6	0.95	-84	56	-2.6*	-1	0.065*
Oc1cc(Br)ccc1C=Nc1ccc(N2CCCCC2)cc1	-3	-1.1	-91	·	·	1	0.046*
CN1C(=O)/C(=C/c2ccc(O)c([N+](=O)[O-])c2)N(C)C1=S	-4	-1.7	7	16	-0.0035	-3	·
CCn1ccc2cc(OC)ccc2c1=S	1	-0.043	-6	1	·	-8	·
CC(=O)n1cc([C@H]2C=C(C(=O)NCc3ccccc3)O[C@@H](OCCCCO)C2)c2ccccc21	6	-1.5	-35	-5	·	-6	·
O=C(N/N=C/c1ccsc1)c1cc(-c2cccs2)nc2ccccc12	-12	-0.39	-24	11	1.4	1	·
CCOC(=O)C1CCCN(C(=O)CN2C(=O)c3ccccc3C2=O)C1 (stereo not drawn)	-7	-0.19	-15	5	0.24	-3	·
CN(C)CCNC(=O)c1scc2c1CCCC2	2	0.54	5	·	·	5	0.076
COc1cc(NC(=O)CN2CCC(C)CC2)c(C)cc1[N+](=O)[O-]	-1	1.1	-1	-1	·	7	·
CC(=O)CCC(=O)OCC(=O)c1ccc(C(F)(F)F)cc1	-6	0.014	4	·	·	-5	·
COCCn1nnnc1C(c1cc(OC)ccc1OC)N1CCc2ccccc2C1 (stereo not drawn)	-2	0.22	-1	7	-2.1*	6	0.078
CC1CCCC(C(=O)OCc2ccccc2)N1 (stereo not drawn)	-8	-0.21	2	-20	·	13	·
O=C(O)c1ccc(N/N=C/C2=C(N3CCOCC3)C(=C\c3ccccc3)/CC2)cc1	-2	0.052	-8	·	·	-2	0.045*
Cc1ccc(NC(=O)CCN2CCN(C/C=C/c3ccccc3)CC2)cc1C	-7	·	-18	2	-3.1*	13	0.048*
COCC1CCN(c2nc3nonc3nc2N2CCSCC2)C1 (stereo not drawn)	7	0.76	-9	-10	0.4	-14	·
Cc1cc(N2CCOCC2)ccc1/C=C1\NC(=O)N(CC(=O)Nc2ccccc2C)C1=O	-1	-0.0073	-4	-4	0.75*	-5	?
CC1CCN(C2CC(=O)N(c3ccccc3)C2=O)CC1 (stereo not drawn)	-6	-0.059	-8	7	-0.2	-3	·
COc1ccc(NC(=S)NCCc2ccccc2OC)c(OC)c1	8	-0.86	0	37	0.58	-4	·
Cc1ccc2nc(-c3ccc(NC(=S)NC(=O)C(C)C)cc3)sc2c1	2	-0.16	-67	-5	-0.002	-4	·
Cc1ccc2c(C(=O)N3CCN(c4ccccc4)CC3)cc(-c3cccnc3)nc2c1C	-3	-1.5	6	73*	1.9*	32	0.078
C[C@H]1[C@H](C)CC[C@]2(C(=O)O)CC[C@]3(C)C(=CC[C@@H]4[C@@]5(C)CC[C@H](O)C(C)(C)[C@@H]5CC[C@]43C)[C@H]12	·	1.8	7	·	·	2	·
CCOC(=O)c1ccc(N2C(=O)c3n[nH]c(C)c3C2c2ccc(OC)cc2)cc1 (stereo not drawn)	6	1.5	-5	0	·	-8	·
O=C(NCc1cccs1)C1CCN(c2ccc(S(=O)(=O)N3CCOCC3)cc2Cl)CC1	-1	·	11	-12	2.9*	4	0.081
O=C(Nc1ccc(S(=O)(=O)N2CCCC2)cc1)c1cnccn1	-6	0.33	9	-11	-0.19	-10	·
Cc1ccc(-n2ncc(C(=O)Nc3cc(Cl)ccc3Cl)c2C2CCNCC2)cc1	-4	-0.64	-7	5	-6.2*	-7	0.058*
NC(=O)c1cc2ccncc2c2ccccc12	-11	0.24	-9	·	0.049	4	·

Bioassay records (PubChem)
